From ChEMBL document CHEMBL1795290, “Simplification of the tetracyclic SIRT1-selective inhibitor MC2141: coumarin- and pyrimidine-based SIRT1/2 inhibitors with different selectivity profile” (Bioorg Med Chem, 2011) come the findings set out here.

The source made the active and inactive calls. No cut-off for these calls is given here. Where only a bound is given, the exact number is not on record here.

The test system of data set [1] is U-937. Description: Induction of granulocytic differentiation in human U937 cells assessed as change in CD11c expression at 50 uM […] by FACS assay. It is filed as functional. A general note: In flow cytometry, cells or beads pass a laser one at a time.
Data set [2] deals with U-937. Description: Cell cycle arrest in human U937 cells assessed as accumulation at G2/M phase at 50 uM incubated for 30 hrs by flow cytometry. It is filed as functional, cell-based. The procedure, abridged: (§1)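 U937 leukaemia cells were exposed to compound at 50 µM for 30 h. Then 2.5 × 10^5 cells were resuspended in hypotonic buffer (0.1% Triton X-100, 0.1% sodium citrate, 50 µg/mL propidium iodide, RNase A) and kept 30 min in the dark. DNA content was read by flow cytometry and cell-cycle phases were modelled. Run in triplicate.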

Data set [3] has as its system U-937. Description: Toxicity in human U937 cells at 50 uM incubated for 30 hrs. Type of data set: cell-based. As to conditions: u-937, 30 h.
The target in data set [4] is T1, NAD-dependent protein deacetylase sirtuin-1 (Homo sapiens) (UniProt Q96EB6).
T1 sequence (whole entry): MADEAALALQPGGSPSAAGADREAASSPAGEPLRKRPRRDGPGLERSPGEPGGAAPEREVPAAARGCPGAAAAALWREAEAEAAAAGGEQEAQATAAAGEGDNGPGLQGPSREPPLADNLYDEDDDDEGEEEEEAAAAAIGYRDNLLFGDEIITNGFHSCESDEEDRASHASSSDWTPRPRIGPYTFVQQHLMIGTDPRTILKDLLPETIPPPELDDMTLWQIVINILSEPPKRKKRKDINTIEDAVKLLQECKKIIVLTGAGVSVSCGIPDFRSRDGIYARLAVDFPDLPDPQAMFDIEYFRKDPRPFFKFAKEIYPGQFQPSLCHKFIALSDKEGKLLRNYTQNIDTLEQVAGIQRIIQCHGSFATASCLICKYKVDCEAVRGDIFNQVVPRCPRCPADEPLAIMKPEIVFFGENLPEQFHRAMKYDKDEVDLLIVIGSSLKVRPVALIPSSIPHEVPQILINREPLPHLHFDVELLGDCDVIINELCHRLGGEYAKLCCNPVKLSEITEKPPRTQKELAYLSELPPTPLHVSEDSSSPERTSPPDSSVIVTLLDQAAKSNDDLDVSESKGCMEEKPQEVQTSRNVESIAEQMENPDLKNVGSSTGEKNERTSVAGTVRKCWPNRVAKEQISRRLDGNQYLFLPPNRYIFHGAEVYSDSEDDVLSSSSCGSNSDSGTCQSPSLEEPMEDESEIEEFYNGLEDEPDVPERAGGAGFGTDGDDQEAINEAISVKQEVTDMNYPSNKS
Description: Inhibition of human recombinant SIRT1 expressed in Escherichia coli at 50 uM incubated at 37 degC for 2 hrs by Fluor de Lys fluorescence assay. The procedure, abridged:
(§2)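 Human recombinant enzymes expressed in E. coli: SIRT1 at 2 U, SIRT2 at 7 U. Two-stage assay with a deacetylation step at 37 °C for 2 h, using Fluor de Lys-SIRT1/2 substrate with NAD+ and compound (50 µM single point or a concentration series). IC50 obtained by curve fitting.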

The target of data set [5] is T2, NAD-dependent protein deacetylase sirtuin-2 (Homo sapiens) (UniProt Q8IXJ6).
T2 sequence (whole entry): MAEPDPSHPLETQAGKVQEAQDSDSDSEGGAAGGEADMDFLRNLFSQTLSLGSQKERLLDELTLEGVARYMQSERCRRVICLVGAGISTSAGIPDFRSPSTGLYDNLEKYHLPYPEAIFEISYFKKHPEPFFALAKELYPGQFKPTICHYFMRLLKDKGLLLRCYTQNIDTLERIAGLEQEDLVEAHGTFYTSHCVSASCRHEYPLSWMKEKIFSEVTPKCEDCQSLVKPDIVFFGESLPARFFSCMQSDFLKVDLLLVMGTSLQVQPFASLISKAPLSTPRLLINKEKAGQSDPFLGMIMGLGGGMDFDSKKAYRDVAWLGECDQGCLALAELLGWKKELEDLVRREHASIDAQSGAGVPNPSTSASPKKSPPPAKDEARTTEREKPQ
Description: Inhibition of human recombinant SIRT2 expressed in Escherichia coli at 50 uM incubated at 37 degC for 2 hrs by Fluor de Lys fluorescence assay. The procedure, abridged:
as §2

For data set [6], the system named is U-937. Description: Cell cycle arrest in human U937 cells assessed as accumulation at G1/S phase at 50 uM incubated for 30 hrs by flow cytometry. Type of data set: functional, cell-based. Put shortly:
as §1

Data set [7] has as its target T3, NAD-dependent protein deacetylase sirtuin-2 (Homo sapiens, UniProt Q8IXJ6).
T3 sequence (Q8IXJ6 whole entry): T2 sequence (whole entry)
Description: Inhibition of human recombinant SIRT2 expressed in Escherichia coli incubated at 37 degC for 2 hrs by Fluor de Lys fluorescence assay. Put shortly:
as §2

For data set [8], the target named is T4, NAD-dependent protein deacetylase sirtuin-1 (Homo sapiens, UniProt Q96EB6).
T4 sequence (Q96EB6 whole entry): T1 sequence (whole entry)
Description: Inhibition of human recombinant SIRT1 expressed in Escherichia coli incubated at 37 degC for 2 hrs by Fluor de Lys fluorescence assay. Put shortly:
as §2

The test system of data set [9] is U-937. Description: Induction of apoptosis in human U937 cells assessed as caspase 3/7 activation at 50 uM incubated for 30 hrs by FACS assay based B-Bridge method. Type of data set: functional. Put shortly: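 U937 cells were treated at 50 µM for 30 h. Apoptosis was scored as caspase 3–7 activation using a caspase 3–7 detection kit, with FACS read-out.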
In data set [10] the test system is U-937. Description: Cell cycle arrest in human U937 cells assessed as accumulation at G1 phase at 50 uM incubated for 30 hrs by flow cytometry. Type of data set: functional, cell-based. The procedure, abridged:
as §1

Take `O=c1nc2oc3ccc4ccccc4c3cc-2c(=O)n1-c1ccccc1`: in data set [1], the outcome was inactive. Moreover, the outcome in [2] was Active.
As usually defined, the inhibition is the share of the control response that was lost under treatment. `O=C1Oc2ccc3ccccc3c2CC1C(=O)c1ccncc1` (centres undefined): the Activity is recorded as above 30% in data set [1] and “Non-toxic” in [3]. For the same molecule, the inhibition in data set [4] amounted to 69.3%; in data set [5], 94.5%. Moreover, the result in data set [6] was Active.
Take `O=C1Oc2ccc3ccccc3c2CC1C(=O)c1ccc(Cl)cc1` (centres undefined): the Activity in [1] is reported as above 30%; in [3], “Non-toxic”. Further, the inhibition in [4] is 17.1%; in data set [5], 89.5%. Moreover, the result in [2] was Active.
One may read the IC50 as the concentration that inhibits the measured activity by half. Turning to `O=C1Oc2ccc3ccccc3c2CC1C(=O)c1ccccc1` (centres undefined), the IC50 in data set [7] was 179 µM; in data set [8], 112 µM. Also, in [3], the Activity result was “Non-toxic”. Besides, the inhibition came out at 32.1% in data set [4] and 20.2% in data set [5]. The result in data set [9] and in data set [6] was Active.
For the molecule `O=c1[nH]c(=S)[nH]c(CCc2ccccc2)c1Cc1c(O)ccc2ccccc12`, the result in data set [1] was inactive. The values for the IC50 in data set [7] and in data set [8] were 50.8 µM and 17.5 µM, respectively. Also, in [3], the Activity result is “Non-toxic”. The inhibition in data set [4] came out at 83%; in [5], 49.8%. Further, the outcome in data set [9] was Active.
As for `O=C1Oc2ccc3ccccc3c2CC1C(=O)c1ccc2ccccc2c1` (centres undefined), the IC50 in [7] is 8.9 µM. The Activity entry in [3] was “Non-toxic”. The values for the inhibition in data set [4] and in data set [5] were 5.2% and 91.1%, respectively. In addition, the result in [9] and in data set [6] was Active.
For the molecule `O=C1Oc2ccc3ccccc3c2CC1C(=O)c1ccsc1` (centres undefined), in data set [3], the Activity result is reported as “Non-toxic”. In addition, the values for the inhibition in data set [4] and in data set [5] were 19.1% and 78.9%, respectively. Besides, in data set [6], the result was Active.
Turning to `O=C1Oc2ccc3ccccc3c2CC1C(=O)c1ccc(-c2ccccc2)cc1` (centres undefined), the results for the Activity in [1], in data set [3] and in [9] were above 30%, “Non-toxic” and 18.4%, respectively. Besides, the IC50 in [7] turned out to be 10 µM. Besides, the inhibition was 8.9% in data set [4] and 88.8% in data set [5].
Turning to `O=C1Oc2ccc3ccccc3c2CC1C(=O)c1ccco1` (centres undefined), the Activity entry in data set [3] is on record as “Non-toxic”. In addition, the inhibition in data set [4] was determined as 28.9%; in data set [5], 83.3%. Also, the result in [6] was Active.
`O=c1[nH]c(=S)[nH]c(-c2cccc3ccccc23)c1Cc1c(O)ccc2ccccc12`: the outcome in [10] and in data set [9] was Active. Also, the result in data set [1] was inactive. Besides, the Activity result in data set [3] is on record as “Non-toxic”. The inhibition in data set [4] came out at 81.7%; in [5], 45.8%.
For the molecule `O=C(Cc1ccccc1)C1Cc2c(ccc3ccccc23)OC1=O` (centres undefined), in data set [3], the Activity result is reported as “Non-toxic”. Also, the values for the inhibition in [4] and in [5] were 11.3% and 81.2%, respectively. In addition, the outcome in [6] was Active.
Regarding `O=c1[nH]c(=S)[nH]c(-c2ccc3ccccc3c2)c1Cc1c(O)ccc2ccccc12`, the outcome in [10] and in [9] was Active. The outcome in data set [1] was inactive. The figures for the IC50 in data set [7] and in [8] were 49.9 µM and 12.4 µM, respectively. In addition, in [3], the Activity result is “Non-toxic”. In addition, the inhibition is 83% in data set [4] and 47.9% in data set [5].
